Like-named read-outs stand apart in the source and are kept apart here. One block for each compound: values may come before it.
Assays:
human PBMCs [1] = test: Transwell human PBMC migration to human OS cell line conditioned media; type: cell-based; details: 1 hour pretreatment, 10 μg/mL losartan
Outline: (§1)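 Four human (THP-1, human PBMC) or four canine (canine PBMC) OS cell lines, kept in DMEM/10% FBS at 37°C and 5% CO2, supplied conditioned media as chemoattractant in transwell migration assays. Wells were run in technical triplicate or quadruplicate. […] Results are mean ± SD, one-way ANOVA with Tukey.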

TGFβ = test: Serum TGF-β concentrations in treated dogs; type: in vivo, dog; details: high losartan dose 10 mg/kg + toceranib
lung metastatic burden = details: cited from earlier work
[2] = tested on: CCL2-directed migration of canine PBMCs; type: cell-based
human PBMCs [3] = test: RNA-seq differential gene expression of losartan-treated human PBMCs; type: cell-based; details: losartan 10 μg/mL 24 h vs control
Outline: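 PBMCs from healthy male and female donors were Ficoll-isolated from EDTA blood and plated at 3e6/mL in RPMI, 10% FBS, penicillin/streptomycin and L-glutamine. […] Extracted RNA was sequenced. Counts were RUVr-normalized, differential expression was called by limma-voom/edgeR, and GSEA was run.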

CCL2 = test: Plasma CCL2 concentration in treated dogs by ELISA; type: in vivo, dog; details: for dogs with posttreatment increases in plasma CCL2 / mean increase in plasma CCL2 above baseline: 10 mg/kg cohort
[4] = tested on: CCL2-directed monocyte migration; test: Ex vivo CCL2-directed monocyte migration of PBMCs from treated dogs; type: in vivo, dog; details: for dogs with reduction of CCL2-mediated ex vivo monocyte migration from baseline: 10 mg/kg cohort
Outline: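 Blood was drawn at baseline and at rechecks (days 7, 14, 28 in the 10 mg/kg cohort) and ACK-lysed within 1 h. Fresh PBMCs were assayed immediately for CCL2-directed transwell migration. Chemotactic index is the fold-change over negative-control wells, expressed as % of week 0.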

human PBMCs [5] = test: Gene Set Enrichment Analysis; type: cell-based; details: losartan treated vs control PBMCs
[6] = tested on: peripheral blood myeloid cells; test: Peripheral blood total myeloid cell counts; type: in vivo, dog; details: week 4 posttreatment, low- and high-dose cohorts combined n=19
THP-1 cells = test: Transwell THP-1 monocyte migration to human OS cell line conditioned media; type: cell-based; details: 1 hour pretreatment, 10 μg/mL losartan
Outline: as §1

[7] = Losartan plasma pharmacokinetics in dogs; type: in vivo, dog; details: for AUC(0-t) / Cmax: dog, plasma, po
[8] = Systolic blood pressure monitoring in treated dogs; type: in vivo, dog; details: 1 and 10 mg/kg cohorts, repeated blood pressure measurements
CCL2–CCR2 signaling = details: independent of AT1R; cited from earlier work
[9] = tested on: lung metastatic osteosarcoma; test: Clinical response; type: in vivo, dog; details: single agent toceranib, dogs with metastatic OS

mean plasma concentration ([7]; 1 mg/kg oral cohort, OS dogs, ~6 h post dose): 6.8 ng/mL
AUC(0-t) ([7]; 2.5 mg/kg): 303 ng·h/mL
Cmax ([7]; 2.5 mg/kg): 76.7 ng/mL
AUC(0-t) ([7]; 10 mg/kg): 1580 ng·h/mL
Cmax ([7]; 10 mg/kg): 509 ng/mL
SMILES: CCCCc1nc(Cl)c(CO)n1Cc1ccc(-c2ccccc2-c2nn[nH]n2)cc1 [losartan]
human PBMC migration to OS conditioned media (human PBMCs [1]): significant inhibited
serum TGFβ posttreatment (TGFβ): no posttreatment changes
lung metastatic burden in mice (lung metastatic burden): significantly reduced
CCL2-directed migration of canine PBMCs, % of untreated positive control wells ([2]; losartan 100 ng/mL in vitro): 42%
CCL2-directed migration of canine PBMCs, % of untreated positive control wells ([2]; losartan 10 μg/mL in vitro): 12%
genes downregulated (human PBMCs [3]): 27 genes
genes upregulated (human PBMCs [3]): 32 genes
dogs with increases in plasma CCL2 (CCL2; 1 mg/kg cohort, 2 weeks posttreatment): five of six
dogs with posttreatment increases in plasma CCL2 (CCL2; week 2): 12 of 15
mean increase in plasma CCL2 above baseline (CCL2; week 2): 149.4%
dogs with posttreatment increases in plasma CCL2 (CCL2; week 4): 11 of 12
mean increase in plasma CCL2 above baseline (CCL2; week 4): 186.3%
CCL2-mediated ex vivo monocyte migration following treatment ([4]; 1 mg/kg losartan cohort (+ toceranib), OS dogs): unexpectedly increased
dogs with reduction of CCL2-mediated ex vivo monocyte migration from baseline ([4]; week 1): 7 of 14
dogs with reduction of CCL2-mediated ex vivo monocyte migration from baseline ([4]; week 2): 8 of 15
dogs with reduction of CCL2-mediated ex vivo monocyte migration from baseline ([4]; week 4): 7 of 11
pathways significantly (Padj < 0.05) downregulated by GSEA (human PBMCs [5]): 409 pathways
total peripheral blood myeloid cells (combined monocyte and neutrophil counts) [6]: significant reduction
THP-1 migration to OS conditioned media (THP-1 cells): significant inhibited
hypotension associated with losartan treatment [8]: no dogs experienced any significant hypotension
monocyte recruitment, noncompetitive inhibition of CCL2–CCR2 signaling induced ERK1/2 activation (CCL2–CCR2 signaling): potently inhibits

SMILES: Cc1[nH]c(/C=C2\C(=O)Nc3ccc(F)cc32)c(C)c1C(=O)NCCN1CCCC1 [toceranib, toceranib phosphate]
Clinical benefit rate (SD, PR, and CR) [9]: 18%
Progression-free survival, range [9]: 7 to 176 days
